Results as given in ChEMBL document CHEMBL1146951, “Structure-guided identification of novel VEGFR-2 kinase inhibitors via solution phase parallel synthesis” (Bioorg Med Chem Lett, 2006).
The source made the active and inactive calls. No cut-off for these calls is given here.

What was measured:
[1] = molecular target: T1, Vascular endothelial growth factor receptor 2 (Homo sapiens, UniProt P35968); test: Inhibition of VEGFR2 at 1 uM
Summary of the method: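 Kinase activity of baculovirus-expressed human VEGFR2 enzyme.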

[2] = tested on: SVR; test: Antitumor efficacy against SVR cells in nude mice at 30 mg/kg, po; type: functional, organism-based; parameters: dose 30 mg/kg; conditions: Mus musculus
Summary of the method: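 SVR murine angiosarcoma cells implanted in the right flank of female athymic nude mice. On day 5 post-implantation, once tumors were palpable, mice were randomized (n = 8–10). Dosing was 30 mg/kg/dose orally twice a day for 10 days in Tween:PG 1:1 vehicle. Tumor growth was compared with vehicle-treated controls.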

[3] = molecular target: T2, Vascular endothelial growth factor receptor (Homo sapiens) (UniProt P17948+P35916+P35968); test: Inhibition of microvessel growth in rat aortic ring at 40 nM; type: functional, tissue-based; conditions: Aorta, target entry is the homologue from another species
Summary of the method: (§1)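 Rat aortic ring explants were cultured in serum-free collagen gel in serum-free MCDB 131 medium without exogenous VEGF. Microvessel sprouting was scored at peak growth (day 8) as percent inhibition relative to untreated controls. n = 8 replicates per concentration; inter-assay variability <10%. Statistics by Student Newman–Keuls test.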

[4] = molecular target: High affinity nerve growth factor receptor (Homo sapiens) (UniProt P04629); test: Inhibition of TrkA at 1 uM
[5] = molecular target: T2, Vascular endothelial growth factor receptor (Homo sapiens); test: Inhibition of microvessel growth in rat aortic ring at 4 nM; type: functional, tissue-based; conditions: Aorta, target entry is the homologue from another species; summary of the method: as §1
[6] = molecular target: Vascular endothelial growth factor receptor 1 (Homo sapiens) (UniProt P17948); test: Inhibition of VEGFR1 at 300 nM
[7] = molecular target: Vascular endothelial growth factor receptor 3 (Homo sapiens) (UniProt P35916); test: Inhibition of VEGFR3 at 300 nM
[8] = molecular target: T2, Vascular endothelial growth factor receptor (Homo sapiens); test: Inhibition of microvessel growth in rat aortic ring at 100 nM; type: functional, tissue-based; conditions: Aorta, target entry is the homologue from another species; summary of the method: as §1
[9] = molecular target: Cyclin-dependent kinase 1/cyclin B1 (Homo sapiens, UniProt P06493); test: Inhibition of CDK1/CyclinB1; type: protein-complex assay
[10] = molecular target: T2, Vascular endothelial growth factor receptor (Homo sapiens); test: Inhibition of microvessel growth in rat aortic ring at 400 nM; type: functional, tissue-based; conditions: Aorta, target entry is the homologue from another species; summary of the method: as §1
[11] = molecular target: T1, Vascular endothelial growth factor receptor 2; test: Inhibition of VEGFR2
[12] = molecular target: Protein kinase C (PKC) (Homo sapiens) (UniProt O94806+P41743+P17252+P05129+Q05655+P05771+Q05513+Q02156+P24723+Q15139+Q04759); test: Inhibition of PKC at 1 uM; type: protein assay

T2 sequence (P17948 whole entry, looked up): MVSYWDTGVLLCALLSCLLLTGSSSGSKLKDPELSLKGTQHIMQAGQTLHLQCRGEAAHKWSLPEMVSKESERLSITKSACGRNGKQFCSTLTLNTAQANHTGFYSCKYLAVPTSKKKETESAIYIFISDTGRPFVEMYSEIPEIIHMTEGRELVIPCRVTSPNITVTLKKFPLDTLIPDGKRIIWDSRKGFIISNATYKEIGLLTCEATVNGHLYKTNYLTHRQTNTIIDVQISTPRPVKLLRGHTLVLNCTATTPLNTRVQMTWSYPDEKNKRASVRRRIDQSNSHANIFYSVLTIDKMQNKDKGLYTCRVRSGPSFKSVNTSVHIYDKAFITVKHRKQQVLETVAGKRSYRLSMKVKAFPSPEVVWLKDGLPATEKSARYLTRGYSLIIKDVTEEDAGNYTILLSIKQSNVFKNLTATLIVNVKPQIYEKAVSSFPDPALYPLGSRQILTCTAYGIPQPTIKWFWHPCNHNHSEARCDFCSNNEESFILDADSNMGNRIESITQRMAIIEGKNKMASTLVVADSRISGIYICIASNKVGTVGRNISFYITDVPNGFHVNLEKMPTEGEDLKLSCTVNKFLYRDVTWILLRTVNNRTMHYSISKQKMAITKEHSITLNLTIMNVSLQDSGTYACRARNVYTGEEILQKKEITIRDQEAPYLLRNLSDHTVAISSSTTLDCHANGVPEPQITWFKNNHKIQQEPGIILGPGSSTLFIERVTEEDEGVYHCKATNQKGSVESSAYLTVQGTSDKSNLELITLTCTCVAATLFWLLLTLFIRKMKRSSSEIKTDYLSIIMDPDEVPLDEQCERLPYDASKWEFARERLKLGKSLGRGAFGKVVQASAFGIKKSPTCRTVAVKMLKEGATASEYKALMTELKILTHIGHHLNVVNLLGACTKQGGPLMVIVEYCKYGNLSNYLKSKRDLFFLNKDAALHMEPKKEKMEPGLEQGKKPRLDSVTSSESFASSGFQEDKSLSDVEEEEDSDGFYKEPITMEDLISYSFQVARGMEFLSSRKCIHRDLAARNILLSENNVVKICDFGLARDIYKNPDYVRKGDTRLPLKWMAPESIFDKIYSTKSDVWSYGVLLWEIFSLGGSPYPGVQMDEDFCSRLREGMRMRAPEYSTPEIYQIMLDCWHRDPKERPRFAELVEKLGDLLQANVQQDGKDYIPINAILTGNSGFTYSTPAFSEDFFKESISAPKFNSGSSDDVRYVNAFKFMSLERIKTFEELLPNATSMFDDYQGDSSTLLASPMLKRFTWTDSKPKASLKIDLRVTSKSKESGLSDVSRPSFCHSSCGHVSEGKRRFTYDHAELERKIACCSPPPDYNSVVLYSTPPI
T2 sequence (P35916 whole entry, looked up): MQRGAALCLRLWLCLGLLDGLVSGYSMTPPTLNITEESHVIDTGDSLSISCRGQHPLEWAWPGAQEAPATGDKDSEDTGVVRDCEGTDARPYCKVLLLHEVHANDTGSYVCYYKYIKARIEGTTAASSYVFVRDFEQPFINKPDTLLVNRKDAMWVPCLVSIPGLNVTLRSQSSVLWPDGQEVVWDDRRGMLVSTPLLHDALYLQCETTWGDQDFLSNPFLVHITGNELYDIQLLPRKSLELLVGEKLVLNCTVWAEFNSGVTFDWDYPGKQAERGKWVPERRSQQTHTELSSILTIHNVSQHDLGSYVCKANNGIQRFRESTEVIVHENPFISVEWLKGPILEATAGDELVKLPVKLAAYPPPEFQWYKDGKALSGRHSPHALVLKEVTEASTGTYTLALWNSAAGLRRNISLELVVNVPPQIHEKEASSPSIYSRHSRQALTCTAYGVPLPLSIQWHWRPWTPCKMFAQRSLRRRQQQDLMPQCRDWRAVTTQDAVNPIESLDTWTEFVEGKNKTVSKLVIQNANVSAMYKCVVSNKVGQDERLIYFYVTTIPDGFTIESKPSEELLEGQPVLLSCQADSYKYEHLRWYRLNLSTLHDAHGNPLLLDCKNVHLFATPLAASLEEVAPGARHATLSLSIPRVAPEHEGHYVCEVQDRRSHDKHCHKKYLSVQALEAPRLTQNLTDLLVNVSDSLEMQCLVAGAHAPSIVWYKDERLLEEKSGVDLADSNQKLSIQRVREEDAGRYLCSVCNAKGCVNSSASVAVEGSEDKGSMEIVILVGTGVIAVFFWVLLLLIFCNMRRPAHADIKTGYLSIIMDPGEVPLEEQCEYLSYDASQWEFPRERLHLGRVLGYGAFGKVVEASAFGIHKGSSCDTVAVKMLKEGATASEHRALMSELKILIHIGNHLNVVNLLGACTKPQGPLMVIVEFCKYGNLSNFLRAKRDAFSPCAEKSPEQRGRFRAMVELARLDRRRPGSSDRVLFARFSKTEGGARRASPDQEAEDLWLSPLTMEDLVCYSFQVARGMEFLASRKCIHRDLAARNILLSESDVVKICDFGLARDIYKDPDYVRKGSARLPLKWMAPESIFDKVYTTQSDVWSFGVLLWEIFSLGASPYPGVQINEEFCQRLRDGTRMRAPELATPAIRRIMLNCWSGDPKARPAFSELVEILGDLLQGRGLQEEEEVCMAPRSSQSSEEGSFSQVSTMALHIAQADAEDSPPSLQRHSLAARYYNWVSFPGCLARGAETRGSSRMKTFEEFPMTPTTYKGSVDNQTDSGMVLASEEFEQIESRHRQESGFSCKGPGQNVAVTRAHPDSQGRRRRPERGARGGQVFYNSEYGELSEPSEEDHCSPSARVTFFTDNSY
T2 sequence (P35968 whole entry, looked up): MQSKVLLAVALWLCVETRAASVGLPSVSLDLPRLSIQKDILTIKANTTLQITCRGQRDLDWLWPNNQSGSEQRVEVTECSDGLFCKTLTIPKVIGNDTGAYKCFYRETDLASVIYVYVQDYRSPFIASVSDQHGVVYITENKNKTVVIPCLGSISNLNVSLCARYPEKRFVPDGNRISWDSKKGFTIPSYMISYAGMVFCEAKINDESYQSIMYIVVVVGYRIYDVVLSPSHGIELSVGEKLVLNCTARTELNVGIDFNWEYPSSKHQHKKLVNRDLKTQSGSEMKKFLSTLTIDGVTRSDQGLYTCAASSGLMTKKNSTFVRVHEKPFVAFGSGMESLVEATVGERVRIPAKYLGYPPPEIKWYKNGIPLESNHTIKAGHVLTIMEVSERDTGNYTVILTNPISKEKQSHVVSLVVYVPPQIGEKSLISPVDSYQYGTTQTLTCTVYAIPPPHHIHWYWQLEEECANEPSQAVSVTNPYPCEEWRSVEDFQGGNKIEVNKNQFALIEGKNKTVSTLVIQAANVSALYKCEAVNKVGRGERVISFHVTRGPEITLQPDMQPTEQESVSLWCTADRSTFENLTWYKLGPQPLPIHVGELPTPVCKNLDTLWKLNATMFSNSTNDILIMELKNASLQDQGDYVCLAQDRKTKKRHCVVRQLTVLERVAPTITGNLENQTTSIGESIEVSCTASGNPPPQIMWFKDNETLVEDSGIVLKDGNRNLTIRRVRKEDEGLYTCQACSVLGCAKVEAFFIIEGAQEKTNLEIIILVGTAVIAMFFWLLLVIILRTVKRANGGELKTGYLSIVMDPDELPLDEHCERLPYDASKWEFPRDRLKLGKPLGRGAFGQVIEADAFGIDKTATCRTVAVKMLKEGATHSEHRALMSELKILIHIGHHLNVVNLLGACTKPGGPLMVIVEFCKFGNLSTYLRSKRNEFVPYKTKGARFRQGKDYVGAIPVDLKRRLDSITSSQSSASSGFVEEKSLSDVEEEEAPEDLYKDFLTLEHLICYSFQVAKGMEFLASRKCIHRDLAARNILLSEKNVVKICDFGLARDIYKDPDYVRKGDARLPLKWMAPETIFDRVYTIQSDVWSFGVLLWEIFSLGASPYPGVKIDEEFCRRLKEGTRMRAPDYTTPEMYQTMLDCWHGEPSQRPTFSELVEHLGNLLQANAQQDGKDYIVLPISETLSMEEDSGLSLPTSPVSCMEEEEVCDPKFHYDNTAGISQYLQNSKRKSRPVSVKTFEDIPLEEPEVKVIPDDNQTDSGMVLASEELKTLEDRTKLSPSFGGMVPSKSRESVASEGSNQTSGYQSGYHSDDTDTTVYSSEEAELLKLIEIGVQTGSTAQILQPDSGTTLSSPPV
T1 sequence (P35968 whole entry): as the sequence (P35968 whole entry, looked up) above
Cyclin-dependent kinase 1/cyclin B1, sequence (P06493 whole entry): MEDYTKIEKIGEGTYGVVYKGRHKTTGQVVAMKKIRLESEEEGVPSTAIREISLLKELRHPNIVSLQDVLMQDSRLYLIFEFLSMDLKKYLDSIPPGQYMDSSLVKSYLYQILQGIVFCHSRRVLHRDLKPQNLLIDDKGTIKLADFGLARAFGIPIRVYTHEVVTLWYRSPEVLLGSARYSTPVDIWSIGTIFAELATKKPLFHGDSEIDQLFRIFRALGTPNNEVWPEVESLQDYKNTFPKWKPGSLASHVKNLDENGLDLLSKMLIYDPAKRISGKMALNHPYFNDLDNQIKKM
Cyclin-dependent kinase 1/cyclin B1, sequence (P14635 whole entry, further chain): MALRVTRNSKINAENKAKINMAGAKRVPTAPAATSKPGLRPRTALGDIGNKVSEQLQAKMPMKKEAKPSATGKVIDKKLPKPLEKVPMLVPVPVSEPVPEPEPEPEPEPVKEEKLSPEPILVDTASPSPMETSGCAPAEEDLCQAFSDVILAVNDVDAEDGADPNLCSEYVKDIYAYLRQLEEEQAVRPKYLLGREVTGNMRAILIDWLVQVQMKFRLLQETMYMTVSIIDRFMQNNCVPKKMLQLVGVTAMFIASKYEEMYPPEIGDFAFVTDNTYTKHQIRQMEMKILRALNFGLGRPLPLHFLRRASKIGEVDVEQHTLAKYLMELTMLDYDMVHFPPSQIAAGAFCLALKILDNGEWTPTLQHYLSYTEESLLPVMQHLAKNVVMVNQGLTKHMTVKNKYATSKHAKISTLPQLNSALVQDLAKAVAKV
Vascular endothelial growth factor receptor 3 (Homo sapiens), sequence (P35916 whole entry): as the sequence (P35916 whole entry, looked up) above
Vascular endothelial growth factor receptor 1 (Homo sapiens), sequence (P17948 whole entry): as the sequence (P17948 whole entry, looked up) above

inhibition [1] | inhibition [3] | inhibition [4] | inhibition [5] | inhibition [6] | inhibition [7] | inhibition [8] | IC50 [9] | inhibition [10] | IC50 [11] | inhibition [12] | SMILES | Activity [2]
23% | – | – | – | – | – | – | – | – | – | – | Cn1cc(/C=C2\C(=O)N(c3ccccc3)N=C2c2cnccn2)c2ccccc21 | –
– | 66% | 44% | 55% | 25% | 63% | 75% | > 100 µM | 90% | 32 nM | 13% | Cn1cc(/C=C2\C(=O)NN=C2c2nccs2)c2cc3c(cc21)OCO3 | Active
5% | – | – | – | – | – | – | – | – | – | – | Cn1cc(CC2C(=O)NN=C2c2nccs2)c2ccccc21 (stereo not drawn) | –
